Data from ChEMBL document CHEMBL4261487, “Small structural changes of the imidazopyridine diacylglycerol acyltransferase 2 (DGAT2) inhibitors produce an improved safety profile” (Medchemcomm, 2017).

What was measured:
UGT = assay: Drug metabolism in human liver microsomes assessed as UGT-mediated glucuronidation by measuring clearance rate; format: ADME; settings: liver microsomes, read-out: CLH
CYP3A4 = CYP3A4 (Homo sapiens, UniProt P08684); assay: Drug metabolism in human liver microsomes assessed as CYP3A4-mediated oxidative metabolism by measuring clearance rate; format: ADME; settings: liver microsomes, read-out: CLH
Rattus norvegicus [1] = assay: Unbound Cmax in Wistar Han IGS rat at 100 mg/kg, po qd administered for 14 days; format: ADME, organism-based; settings: in vivo, 336 h
Procedure, shortened: (§1)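 Wistar Han rats were dosed orally once daily for 14 days (exploratory, 5/sex/dose) or 1 month (toxicity, 10/sex/dose). Toxicokinetic satellite animals (3–4/sex/dose) were used, and steady-state systemic exposure is given as the mean of male and female values combined.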

Rattus norvegicus [2] = assay: Unbound Cmax in Wistar Han IGS rat at 500 mg/kg, po qd administered for 14 days; format: ADME, organism-based; settings: in vivo, 336 h; procedure, shortened: as §1
Rattus norvegicus [3] = assay: Unbound AUC in Wistar Han IGS rat at 10 mg/kg, po qd administered for 14 days; format: ADME, organism-based; settings: in vivo, 336 h; procedure, shortened: as §1
Rattus norvegicus [4] = assay: Unbound AUC in Wistar Han IGS rat at 100 mg/kg, po qd administered for 14 days; format: ADME, organism-based; settings: in vivo, 336 h; procedure, shortened: as §1
Canis familiaris [5] = assay: Toxicity in telemetered beagle dog assessed as increase in systolic pressure at 10 mg/kg administered via oral gavage measured over 24 hrs; format: organism-based, Canis lupus familiaris; settings: in vivo
Rattus norvegicus [6] = assay: Unbound AUC in Wistar Han IGS rat at 60 mg/kg, po qd administered for 1 month; format: ADME, organism-based; settings: in vivo; procedure, shortened: as §1
Rattus norvegicus [7] = assay: Toxicity in Wistar Han IGS rat assessed as increase in heart weight at 60 to 300 mg/kg, po qd administered for 1 month; format: organism-based; settings: in vivo
Procedure, shortened: (§2)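 Wistar Han rats, daily oral dosing for 14 days (5/sex/dose) or 1 month (10/sex/dose); microscopic findings reported as incidence by sex, plus organ weights.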

Canis familiaris [8] = assay: Toxicity in telemetered beagle dog assessed as change in left ventricular parameters and activity level at 5 mg/kg administered via oral gavage measured over 24 hrs; format: organism-based, Canis lupus familiaris; settings: in vivo
Canis familiaris [9] = assay: Toxicity in beagle dog at 75 mg/kg, po qd administered for 14 days; format: organism-based, Canis lupus familiaris; settings: in vivo, 336 h
Canis familiaris [10] = assay: Toxicity in beagle dog assessed as unscheduled death at 300 mg/kg, po qd administered for 14 days; format: organism-based, Canis lupus familiaris; settings: in vivo, 336 h
Canis familiaris [11] = assay: Toxicity in beagle dog assessed as renal tubular regeneration at 300 mg/kg, po qd administered for 14 days; format: organism-based, Canis lupus familiaris; settings: in vivo, 336 h
Rattus norvegicus [12] = assay: Toxicity in Wistar Han IGS rat assessed as gastric ulcer at 500 mg/kg, po qd administered for 14 days; format: organism-based; settings: in vivo, 336 h; procedure, shortened: as §2
Rattus norvegicus [13] = assay: Toxicity in Wistar Han IGS rat assessed as foamy macrophage accumulation in lung at 500 mg/kg, po qd administered for 14 days; format: organism-based; settings: in vivo, 336 h; procedure, shortened: as §2
Canis familiaris [14] = assay: Unbound Cmax in beagle dog at 10 mg/kg, po qd administered for 1 month; format: ADME, organism-based, Canis lupus familiaris; settings: in vivo
Procedure, shortened: (§3)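 Beagle dogs were dosed orally once daily in a 14-day exploratory study or 1-month toxicity studies. Steady-state systemic exposure over the 24 h dosing interval is reported as the mean of male and female values combined.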

Canis familiaris [15] = assay: Unbound AUC in beagle dog at 5 mg/kg, po qd administered for 1 month; format: ADME, organism-based, Canis lupus familiaris; settings: in vivo; procedure, shortened: as §3
Canis familiaris [16] = assay: Unbound AUC in beagle dog at 10 mg/kg, po qd administered for 1 month; format: ADME, organism-based, Canis lupus familiaris; settings: in vivo; procedure, shortened: as §3
Canis familiaris [17] = assay: Toxicity in telemetered beagle dog assessed as change in heart rate at 5 mg/kg administered via oral gavage measured over 24 hrs; format: organism-based, Canis lupus familiaris; settings: in vivo
Canis familiaris [18] = assay: Toxicity in beagle dog assessed as body weight gain at 150 mg/kg, po qd administered for 10 days; format: organism-based, Canis lupus familiaris; settings: in vivo, 240 h
Canis familiaris [19] = assay: Toxicity in beagle dog assessed as body weight gain at 100 mg/kg, po qd administered starting on day 11 post 150 mg/kg dosing period and continuing for 20 days; format: organism-based, Canis lupus familiaris; settings: in vivo, 480 h
Canis familiaris [20] = assay: Toxicity in beagle dog assessed as increase in heart rate at 50 to 150 mg/kg, po qd administered for 1 month; format: organism-based, Canis lupus familiaris; settings: in vivo
Canis familiaris [21] = assay: In vivo inhibition of DGAT2 in beagle dog assessed as coverage of in vitro IC50 for dog DGAT2 at 300 mg/kg, po qd administered for 14 days; format: functional, Canis lupus familiaris; set-up: scale not given: the % may be the effect or the level left
Procedure, shortened: (§4)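 Beagle dogs, once-daily oral dosing for 14 days or 1 month; systemic exposure with sexes combined; coverage is the average % above dog DGAT2 IC50 at steady state over the 24 h dosing interval.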

Canis familiaris [22] = assay: In vivo inhibition of DGAT2 in beagle dog assessed as coverage of in vitro IC50 for dog DGAT2 at 2 mg/kg, po qd administered for 1 month; format: functional, Canis lupus familiaris; set-up: scale not given: the % may be the effect or the level left; procedure, shortened: as §4
Canis familiaris [23] = assay: In vivo inhibition of DGAT2 in beagle dog assessed as coverage of in vitro IC50 for dog DGAT2 at 10 mg/kg, po qd administered for 1 month; format: functional, Canis lupus familiaris; set-up: scale not given: the % may be the effect or the level left; procedure, shortened: as §4
Canis familiaris [24] = assay: In vivo inhibition of DGAT2 in beagle dog assessed as coverage of in vitro IC50 for dog DGAT2 at 100 to 150 mg/kg, po qd administered for 1 month; format: functional, Canis lupus familiaris; set-up: scale not given: the % may be the effect or the level left; procedure, shortened: as §4
Canis familiaris [25] = assay: Unbound Cmax in telemetered beagle dog at 25 mg/kg administered via oral gavage measured over 24 hrs; format: ADME, organism-based, Canis lupus familiaris; settings: in vivo
Procedure, shortened: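 Telemetered Beagle dogs given oral doses, with blood pressure and heart rate monitored after dosing alongside plasma exposure.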

Canis familiaris [26] = assay: Toxicity in telemetered beagle dog assessed as increase in systolic pressure at 25 mg/kg administered via oral gavage measured over 24 hrs; format: organism-based, Canis lupus familiaris; settings: in vivo
Canis familiaris [27] = assay: Toxicity in telemetered beagle dog assessed as increase in diastolic pressure at 25 mg/kg administered via oral gavage measured over 24 hrs; format: organism-based, Canis lupus familiaris; settings: in vivo
[28] = Apparent intrinsic clearance in human hepatocytes assessed per million cells; format: ADME, cell-based, Hepatocyte
Cytochrome P450 3A4 = Cytochrome P450 3A4 (Homo sapiens, UniProt P08684); assay: Drug metabolism in human liver microsomes assessed as fraction of CYP3A4-mediated oxidative metabolism preincubated for 5 mins followed by addition of NADPH regenerating system and measured after 2.5 to 60 mins; format: ADME
Procedure, shortened: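 Fractions of metabolism attributed to CYP oxidation and UGT glucuronidation were derived from human liver microsomal incubations. For the glucuronidation arm, microsomes were supplemented with the UGT cofactor UDP-glucuronic acid.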

[29] = Fraction unbound in dog plasma; format: ADME, cell-free, Canis lupus familiaris
[30] = Plasma clearance in beagle dog at 1 mg/kg, iv; format: ADME, organism-based, Canis lupus familiaris
Canis familiaris [31] = assay: Unbound Cmax in beagle dog at 30 mg/kg, po qd administered for 1 month; format: ADME, organism-based, Canis lupus familiaris; settings: in vivo
Procedure, shortened: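 One-month dog toxicity study with once-daily oral dosing. Toxicity groups were 2/sex/dose, and unbound peak exposure was taken from toxicokinetic sampling.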

Canis familiaris [32] = assay: In vivo inhibition of DGAT2 in beagle dog assessed as coverage of in vitro IC50 for dog DGAT2 at 30 mg/kg, po qd administered for 1 month; format: functional, Canis lupus familiaris; set-up: scale not given: the % may be the effect or the level left; procedure, shortened: as §4
Canis familiaris [33] = assay: Toxicity in beagle dog at 3 to 30 mg/kg, po qd administered for 1 month; format: organism-based, Canis lupus familiaris; settings: in vivo
Canis familiaris [34] = assay: Toxicity in telemetered beagle dog assessed as increase in systolic pressure at 50 mg/kg administered via oral gavage measured during 4 hrs of post dosing; format: organism-based, Canis lupus familiaris; settings: in vivo
Canis familiaris [35] = assay: Toxicity in telemetered beagle dog assessed as increase in diastolic pressure at 25 mg/kg administered via oral gavage measured during 4 hrs of post dosing; format: organism-based, Canis lupus familiaris; settings: in vivo
Canis familiaris [36] = assay: Toxicity in telemetered beagle dog assessed as increase in heart rate at 25 mg/kg administered via oral gavage measured during 4 hrs of post dosing; format: organism-based, Canis lupus familiaris; settings: in vivo
Canis familiaris [37] = assay: Toxicity in telemetered beagle dog assessed as emesis at 5 to 50 mg/kg administered via oral gavage measured within 4 hrs of dosing; format: organism-based, Canis lupus familiaris; settings: in vivo

Sequence of CYP3A4 (P08684 whole entry): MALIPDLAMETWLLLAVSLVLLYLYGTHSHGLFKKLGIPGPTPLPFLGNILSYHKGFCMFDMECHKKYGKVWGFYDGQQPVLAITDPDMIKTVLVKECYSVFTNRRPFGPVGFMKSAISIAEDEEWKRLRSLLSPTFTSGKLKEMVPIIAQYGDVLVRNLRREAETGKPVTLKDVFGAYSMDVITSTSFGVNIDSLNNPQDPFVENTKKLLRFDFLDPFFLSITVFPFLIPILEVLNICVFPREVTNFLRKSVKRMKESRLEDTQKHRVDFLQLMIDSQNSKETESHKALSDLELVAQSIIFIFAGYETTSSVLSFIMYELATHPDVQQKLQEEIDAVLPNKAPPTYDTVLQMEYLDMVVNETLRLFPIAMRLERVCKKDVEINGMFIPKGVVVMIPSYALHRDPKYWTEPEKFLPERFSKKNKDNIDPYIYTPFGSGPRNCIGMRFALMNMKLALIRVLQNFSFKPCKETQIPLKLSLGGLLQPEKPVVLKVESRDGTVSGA
Sequence of Cytochrome P450 3A4 (P08684 whole entry): as above

SMILES: CS(=O)(=O)O.O=C([C@@H]1CCCN(c2ccc3nc(C4(n5cc(Cl)cn5)CC4)[nH]c3n2)C1)N1CCCC1
- microsomal CLint (UGT): < 1.9 µL/min/mg
- microsomal CLint (CYP3A4): 23.7 µL/min/mg
- fCmax (Rattus norvegicus [1]): 4.65 µM
- fCmax (Rattus norvegicus [2]): 18.8 µM
- fAUC (Rattus norvegicus [3]): 1190 ng·h/mL
- fAUC (Rattus norvegicus [4]): 25600 ng·h/mL
- Activity (Canis familiaris [5]): 3 mmHg
- fAUC (Rattus norvegicus [6]): 22600 ng·h/mL
- Activity (Rattus norvegicus [7]): Toxic
- Activity (Canis familiaris [8]): Non-Toxic
- Activity (Canis familiaris [9]): Non-Toxic
- Activity (Canis familiaris [10]): Toxic
- Activity (Canis familiaris [11]): Toxic
- Activity (Rattus norvegicus [12]): Toxic
- Activity (Rattus norvegicus [13]): Toxic
- fCmax (Canis familiaris [14]): 2030 nM
- fAUC (Canis familiaris [15]): 1120 ng·h/mL
- fAUC (Canis familiaris [16]): 5280 ng·h/mL
- Activity (Canis familiaris [17]): Non-Toxic
- Activity (Canis familiaris [18]): Toxic
- Activity (Canis familiaris [19]): Non-Toxic
- Activity (Canis familiaris [20]): Toxic
- Activity (Canis familiaris [21]): >99%
- Activity (Canis familiaris [22]): 60%
- Activity (Canis familiaris [23]): 97%
- Activity (Canis familiaris [24]): >99%
- fCmax (Canis familiaris [25]): 4.06 µM
- Activity (Canis familiaris [26]): 5 mmHg
- Activity (Canis familiaris [27]): Non-Toxic

SMILES: C[C@@H](c1nc2ccc(N3CCC[C@@H](C(=O)N4CCCC4)C3)nc2[nH]1)n1cc(Cl)cn1
- microsomal CLint (UGT): 10.8 µL/min/mg
- microsomal CLint (CYP3A4): 27.5 µL/min/mg
- CLH(app) [28]: 16.1 µL/min
- Ratio (Cytochrome P450 3A4): 0.61
- fraction unbound [29]: 0.12
- clearance [30]: 4 mL/min/kg
- fCmax (Canis familiaris [14]): 1270 nM
- fAUC (Canis familiaris [16]): 2680 ng·h/mL
- Activity (Canis familiaris [23]): 86%
- fCmax (Canis familiaris [31]): 3.76 µM
- Activity (Canis familiaris [32]): 96%
- Activity (Canis familiaris [33]): Non-Toxic
- fCmax (Canis familiaris [25]): 2.14 µM
- Activity (Canis familiaris [34]): 5 mmHg
- Activity (Canis familiaris [35]): 5 mmHg
- Activity (Canis familiaris [36]): 10 bpm
- Activity (Canis familiaris [37]): Toxic
